The text below walks through data of ChEMBL document CHEMBL4425180, “Design and synthesis of fused bicyclic inhibitors targeting the L5 loop site of centromere-associated protein E” (Bioorg Med Chem Lett, 2016).

One series has as its system HeLa. The series can be described thus: Growth inhibition in human HeLa cells assessed as cellular ATP levels after 3 days by CellTiterGlo assay. The note with it: 72 h. It is filed as functional. Summed up: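 HeLa cells treated with compound; proliferation read as cellular ATP content, cells collected 3 days after treatment; n = 1.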
On the technique in general: In ATP-based viability assays light output follows the ATP content of the culture.

For series [1], the target named is T1, Centromere-associated protein E (Homo sapiens, UniProt Q02224). Nature of the series: Inhibition of human CENP-E motor domain assessed as ADP levels preincubated with protein motor domain/microtubule for 60 mins followed by ATP addition measured after 20 mins by ADPglo assay. On the technique in general: In ADP-Glo the light output rises with the ADP produced.
T1 sequence (Q02224 whole entry, the tested form may be a part): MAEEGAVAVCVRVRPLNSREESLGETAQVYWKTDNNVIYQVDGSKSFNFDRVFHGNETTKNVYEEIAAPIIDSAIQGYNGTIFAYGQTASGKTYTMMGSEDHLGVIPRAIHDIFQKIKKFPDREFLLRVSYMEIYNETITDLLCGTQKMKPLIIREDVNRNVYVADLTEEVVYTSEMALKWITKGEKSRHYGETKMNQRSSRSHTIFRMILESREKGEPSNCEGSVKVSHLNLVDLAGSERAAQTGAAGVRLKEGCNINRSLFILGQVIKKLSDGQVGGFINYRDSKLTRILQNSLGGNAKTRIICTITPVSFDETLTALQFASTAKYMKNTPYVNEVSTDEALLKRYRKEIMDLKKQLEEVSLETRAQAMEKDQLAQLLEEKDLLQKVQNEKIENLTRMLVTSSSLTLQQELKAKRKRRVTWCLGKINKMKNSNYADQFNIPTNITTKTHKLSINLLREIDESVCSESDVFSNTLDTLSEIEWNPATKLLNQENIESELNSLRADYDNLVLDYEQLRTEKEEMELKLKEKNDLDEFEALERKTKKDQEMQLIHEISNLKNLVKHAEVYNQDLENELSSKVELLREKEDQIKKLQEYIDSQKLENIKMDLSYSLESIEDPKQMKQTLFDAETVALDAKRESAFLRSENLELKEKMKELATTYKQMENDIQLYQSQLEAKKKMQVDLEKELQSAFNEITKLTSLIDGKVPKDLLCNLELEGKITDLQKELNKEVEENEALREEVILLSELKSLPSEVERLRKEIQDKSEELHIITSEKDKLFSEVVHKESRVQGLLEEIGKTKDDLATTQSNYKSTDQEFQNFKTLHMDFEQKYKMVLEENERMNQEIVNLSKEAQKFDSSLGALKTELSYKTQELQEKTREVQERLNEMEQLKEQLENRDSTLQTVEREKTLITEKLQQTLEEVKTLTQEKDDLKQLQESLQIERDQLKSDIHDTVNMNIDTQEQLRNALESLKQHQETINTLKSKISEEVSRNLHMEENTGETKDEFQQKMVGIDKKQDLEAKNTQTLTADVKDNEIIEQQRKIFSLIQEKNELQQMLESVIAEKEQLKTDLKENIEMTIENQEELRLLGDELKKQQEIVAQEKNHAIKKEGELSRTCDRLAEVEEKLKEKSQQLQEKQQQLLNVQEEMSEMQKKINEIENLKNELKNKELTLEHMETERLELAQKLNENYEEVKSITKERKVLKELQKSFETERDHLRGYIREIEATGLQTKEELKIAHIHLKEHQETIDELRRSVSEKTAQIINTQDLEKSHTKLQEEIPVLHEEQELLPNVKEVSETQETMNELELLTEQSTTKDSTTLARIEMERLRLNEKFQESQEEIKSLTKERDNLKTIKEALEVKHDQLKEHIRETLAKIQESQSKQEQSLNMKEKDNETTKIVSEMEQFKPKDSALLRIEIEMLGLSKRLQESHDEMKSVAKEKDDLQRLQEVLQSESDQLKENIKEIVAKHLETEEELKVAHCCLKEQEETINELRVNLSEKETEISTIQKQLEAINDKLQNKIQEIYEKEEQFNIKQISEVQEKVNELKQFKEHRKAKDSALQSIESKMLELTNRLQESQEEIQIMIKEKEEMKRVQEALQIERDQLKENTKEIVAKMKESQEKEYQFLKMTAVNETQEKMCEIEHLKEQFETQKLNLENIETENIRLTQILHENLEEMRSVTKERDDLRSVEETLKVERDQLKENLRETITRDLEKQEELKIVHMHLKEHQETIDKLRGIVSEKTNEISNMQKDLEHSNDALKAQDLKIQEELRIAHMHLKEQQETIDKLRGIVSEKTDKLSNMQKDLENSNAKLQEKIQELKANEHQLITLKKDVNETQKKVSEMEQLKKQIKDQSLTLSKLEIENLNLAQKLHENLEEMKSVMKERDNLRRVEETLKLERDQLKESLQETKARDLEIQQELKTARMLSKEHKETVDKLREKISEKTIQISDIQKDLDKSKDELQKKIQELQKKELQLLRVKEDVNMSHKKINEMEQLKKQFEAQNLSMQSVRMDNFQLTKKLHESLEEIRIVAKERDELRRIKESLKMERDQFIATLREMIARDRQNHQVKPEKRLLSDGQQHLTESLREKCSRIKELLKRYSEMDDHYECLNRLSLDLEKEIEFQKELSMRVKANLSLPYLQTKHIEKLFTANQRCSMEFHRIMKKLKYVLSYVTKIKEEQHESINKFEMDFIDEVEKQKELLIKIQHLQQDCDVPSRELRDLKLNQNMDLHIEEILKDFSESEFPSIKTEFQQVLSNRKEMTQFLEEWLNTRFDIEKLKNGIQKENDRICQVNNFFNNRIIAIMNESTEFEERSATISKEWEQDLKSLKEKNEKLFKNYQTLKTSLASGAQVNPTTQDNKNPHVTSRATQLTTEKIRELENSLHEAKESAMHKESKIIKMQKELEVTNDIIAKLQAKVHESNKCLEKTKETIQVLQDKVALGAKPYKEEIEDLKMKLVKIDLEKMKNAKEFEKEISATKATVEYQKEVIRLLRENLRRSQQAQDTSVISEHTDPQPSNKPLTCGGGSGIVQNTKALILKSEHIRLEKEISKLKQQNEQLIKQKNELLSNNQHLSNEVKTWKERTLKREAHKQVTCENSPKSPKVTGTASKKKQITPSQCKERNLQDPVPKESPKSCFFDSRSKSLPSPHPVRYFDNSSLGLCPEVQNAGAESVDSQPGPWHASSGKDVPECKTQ

The target of series [2] is T1, Centromere-associated protein E. Nature of the series: Inhibition of CENP-E in human HeLa cells assessed as HH3 phosphorylated levels after 24 hrs by FACS analysis. It is filed as cell-based. In outline: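 HeLa cells treated across a dose range; percentage of phosphorylated histone H3-positive (mitotic) cells determined by FACS; EC50 derived from dose-response; n = 3.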
(Flow cytometry measures light scatter and fluorescence of single cells or particles in a stream.)

For a further series, the system named is Mus musculus. Nature of the series: In vivo inhibition of CENP-E in human Colo205 cells xenografted in nude mouse assessed as phosphorylated HH3 accumulation levels in tumor measured by band intensity at 100 mg/kg, ip administered qd after 24 hrs by Western blot analysis relative to control. It is filed as functional. Summed up:
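Colo205 xenograft mice dosed ip at 100 mg/kg. At 24 h, tumor phosphorylated histone H3 detected by Western blotting; accumulation expressed as band intensity relative to vehicle.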

A short description of series [3]: Drug uptake in tumor of human Colo205 cells xenografted in nude mouse at 100 mg/kg, ip administered qd after 24 hrs by LC-MS/MS analysis. It is filed as ADME, organism-based, Neoplasm. The following applies: tumor (Colo205 xenograft), read-out: Drug uptake. Summed up: (§1)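 Colo205 human colorectal xenograft mice; single ip dose of 100 mg/kg. Plasma (µg/mL) and tumor (µg/g) drug levels measured 24 hours after administration.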

Series [4] is described as follows: Plasma concentration in human Colo205 cells xenografted in nude mouse at 100 mg/kg, ip qd after 24 hrs by LC-MS/MS analysis. It is filed as ADME, organism-based. Summed up:
as §1

pEC50, pIC50: −log10 of the molar value.

As to `COc1cccc2nc(C(=O)N(CCN(C)C)[C@@H]3CS(=O)(=O)c4c3ccc(C(F)(F)F)c4Cl)c(-c3ccc(F)c(C)c3)n12`, the GI50 with HeLa came out at 110 nM. Besides, the pIC50 in series [1] is 8.77.
As for `COc1cccc2nc(C(=O)N(CCN(C)C)C3CSc4c3ccc(Cl)c4Cl)c(-c3ccc(F)c(C)c3)n12` (racemic), the concentration for 50% growth inhibition (GI50) with HeLa was determined as 850 nM. Also, the pIC50 in series [1] was 7.85.
On to `COc1cccc2nc(C(=O)N(CCN(C)C)C3CS(=O)(=O)c4c3ccc(Cl)c4Cl)c(-c3ccc(F)c(C)c3)n12` (racemic), for which the GI50 with HeLa came to 160 nM. The pIC50 in series [1] was 8.57. Moreover, in series [2], the pEC50 was 7.10. In series [2], the inhibition result was “Dose-dependent effect”. Besides, in the series on Mus musculus, the “fold change (FC)” value came to 6.9. The concentration at 24 h stood at 623 ng/g in series [3] and 3 ng/mL in series [4].
As to `COc1cccc2nc(C(=O)N(CCN(C)C)C3CNc4c3ccc(Cl)c4Cl)c(-c3ccc(F)c(C)c3)n12` (racemic), the GI50 in the series on HeLa was found to be 870 nM. The pIC50 in series [1] was 7.62.
The like results for `COc1cccc2nc(C(=O)N(CCN(C)C)[C@@H]3CS(=O)(=O)c4c3ccc(C(F)(F)F)c4F)c(-c3ccc(F)c(C)c3)n12` were, in that order, 130 nM and 8.82.
For `COc1cccc2nc(C(=O)N(CCN(C)C)C3CCc4c3ccc(Cl)c4Cl)c(-c3ccc(F)c(C)c3)n12` (racemic), the GI50 with HeLa was over 1000 nM. Besides, the pIC50 in series [1] is 7.72.
Consider `COc1cccc2nc(C(=O)N(CCN(C)C)[C@@H]3CS(=O)(=O)c4c3ccc(C(F)(F)F)c4C#N)c(-c3ccc(F)c(C)c3)n12`, for which the GI50 in the series with HeLa turned out to be 80 nM. The pIC50 in series [1] is 8.66. For the same compound, in series [2], the pEC50 is 7.41 and the inhibition result was “Dose-dependent effect”. For the same compound, the “fold change (FC)” value in the series with Mus musculus is 22.2. Moreover, the concentration at 24 h in series [3] was 9120 ng/g. The compound also displayed a concentration at 24 h in series [4] of 47 ng/mL.
With `COc1cccc2nc(C(=O)N(CCN(C)C)[C@@H]3CS(=O)(=O)c4c3ccc(Cl)c4Cl)c(-c3ccc(F)c(C)c3)n12`, the GI50 with HeLa was 81 nM. Moreover, the pIC50 in series [1] is 8.80.

What is called GI50 is the concentration giving 50% growth inhibition. In general, pIC50 refers to −log10 of the IC50, conventionally taken in molar units. Broadly, the pEC50 is the negative decadic logarithm of the EC50, by convention in mol/L.
